Common to all, as to assay type: ADME, organism-based
The nature of series [1]: Drug level in brain of C57Bl6 mouse at 10 mg/kg, ip after 2 hrs. Set-up: dose 10 mg/kg, route intraperitoneal. The following applies: read-out: Drug uptake. The method, boiled down:
(§1)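 C57Bl6 mice (n = 3) dosed 10 mg/kg intraperitoneally; blood and brain collected 2 h later. Plasma and brain mixed with acetonitrile (1:5 v:v or w:v); brain broken up by probe sonication. Drug measured by LC-MS/MS against standards in plasma or in blank brain matrix.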

Series [2] can be described thus: AUC in Sprague-Dawley rat at 2 mg/kg, po. More on the design: dose 2 mg/kg, route oral. Particulars: plasma. The method in brief:
(§2)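 Sprague-Dawley rats (n = 3) given 1 mg/kg IV and 2 mg/kg oral gavage. Blood taken into EDTA tubes at 5, 15, 30 min and 1, 2, 4, 6, 8 h; plasma obtained by centrifugation. Plasma proteins precipitated with acetonitrile; drug measured by LC-MS/MS. Parameters derived by noncompartmental analysis.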

In another series the test system is Rattus norvegicus. Description: Oral bioavailability in Sprague-Dawley rat at 2 mg/kg. The following applies: in vivo. The method, boiled down:
as §2

The nature of series [3]: Drug level in plasma of C57Bl6 mouse at 10 mg/kg, ip after 2 hrs. Set-up: dose 10 mg/kg, route intraperitoneal. The following applies: read-out: Drug uptake. The method, boiled down: as §1

Broadly, the AUC is the area under the concentration-time curve, a measure of exposure. Higher therefore signals more exposure.

As for `Cn1ccc(-c2cc(Nc3ccc(-n4cnc(-c5ccccn5)n4)cc3)ncc2F)n1`, the concentration at 2 h stood at 0.74 µM in series [1] and 3.3 µM in series [3]. Moreover, in series [2], the AUC was determined as 14.9 µM·h. The compound further showed a F in the series on Rattus norvegicus of 73%.

As to `Cn1ccc(-c2cc(Nc3ccc(-n4cnc(N5CCOCC5)n4)cc3)ncc2Cl)n1`, the concentration at 2 h in series [1] came to 3.5 µM; in series [3], 6.6 µM. Moreover, in series [2], the AUC was 45 µM·h. The same compound gave a F in the series on Rattus norvegicus of 75%.

With `Cc1nc(C)n(-c2ccc(Nc3cc(-c4nn(C)cc4-c4ccc(F)cc4)ccn3)cc2)n1`, the figures for the concentration at 2 h in series [1] and in series [3] were 1.4 µM and 9 µM, respectively. In series [2], the AUC turned out to be 6 µM·h. In the series with Rattus norvegicus, the F came out at 51%.

Turning to `Cc1ccc(-c2ncn(-c3ccc(Nc4cc(-c5ccn(C)n5)c(F)cn4)cc3)n2)cn1`, the concentration at 2 h in series [1] was 10.3 µM; in series [3] it was 9 µM. Besides, the AUC in series [2] turned out to be 10 µM·h. For the same compound, in the series with Rattus norvegicus, the F was 69%.

For the compound `Cc1nc(C)n(-c2ccc(Nc3cc(-c4ccn(C)n4)c(Cl)cn3)cc2)n1`, the results for the concentration at 2 h in series [1] and in series [3] were 5.3 µM and 10.4 µM, respectively. In series [2], this compound returned an AUC of 7.1 µM·h. In the series with Rattus norvegicus, the F came to 73%.
